For test [1], the target named is Small ubiquitin-related modifier 1 (Homo sapiens) (UniProt P63165). The experiment in a line: Inhibition of SUMO1 (unknown origin) assessed as reduction in SUMOylated RanGAP1 level at 50 uM incubated for 60 mins by western blot analysis. In outline:
(§1)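 Cell-free RanGAP1 SUMOylation reaction; compounds dissolved in the reaction medium at 50 μM for the initial screen, then retested at 5 μM.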
(A western blot detects proteins with antibodies after separation by electrophoresis.)

The test system of test [2] is PC-3. Description: Induction of autophagy-mediated apoptosis in human PC3 cells assessed as increase in cleave PARP level at 10 uM measured after 24 hrs by western blot analysis. In kind it is functional, cell-based. The gist of the method: (§2)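 PC3 cells treated at 10 or 20 μM; cleaved PARP and LC3II levels assessed by immunoblot as apoptosis and autophagy markers.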

Test [3] has as its system PC-3. The experiment in a line: Induction of autophagy-mediated apoptosis in human PC3 cells assessed as increase in cleave PARP level at 20 uM measured after 24 hrs by western blot analysis. It counts as functional, cell-based. In outline: as §2
The subject of test [4] is PC-3. Description: Induction of autophagy in human PC3 cells assessed as increased of LC3-II level at 10 uM incubated for 24 hrs by Western blot analysis. In kind it is functional, cell-based. The gist of the method:
as §2

The target in test [5] is Small ubiquitin-related modifier 1 (Homo sapiens) (UniProt P63165). Description: Inhibition of SUMO1 in human PC3 cells assessed as reduction in SUMOylation level at 10 to 20 uM measured after 24 hrs by western blot analysis. It counts as cell-based. The settings on record: PC-3, dose microM 10-20, time 24.0 hrs.
Sequence of Small ubiquitin-related modifier 1 (Homo sapiens) (P63165 whole entry): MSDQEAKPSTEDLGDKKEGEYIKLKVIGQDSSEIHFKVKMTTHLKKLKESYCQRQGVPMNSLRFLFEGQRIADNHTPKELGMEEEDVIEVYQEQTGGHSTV
The target is the same in test [6]. The experiment in a line: Inhibition of SUMO1 in human MDA-MB-231 cells assessed as reduction in SUMOylation level at 10 uM measured after 24 hrs by western blot analysis. It counts as cell-based.
Test [7] deals with PC-3. The experiment in a line: Induction of autophagy in human PC3 cells assessed as increased of LC3-II level at 20 uM incubated for 24 hrs by Western blot analysis. In kind it is functional, cell-based. The gist of the method: as §2
In test [8] the target is Small ubiquitin-related modifier 2 (Homo sapiens) (UniProt P61956). The experiment in a line: Inhibition of SUMO2 in human PC3 cells assessed as reduction in SUMOylation level at 10 uM measured after 24 hrs by western blot analysis. The settings on record: PC-3. In kind it is cell-based.
Sequence of Small ubiquitin-related modifier 2 (Homo sapiens) (P61956 whole entry): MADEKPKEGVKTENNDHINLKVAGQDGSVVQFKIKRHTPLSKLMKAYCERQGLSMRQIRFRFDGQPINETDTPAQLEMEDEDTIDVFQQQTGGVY
The next test deals with PC3 (Homo sapiens). Description: Cytotoxicity against human PC3 cells assessed as cell death at 10 to 20 uM incubated for 24 hrs by crystal violet staining based spectrophotometric analysis. The following applies: dose microM 10-20, time 24.0 hrs.
The test system of test [9] is PC-3. The experiment in a line: Cytotoxicity against human PC3 cells assessed as reduction in cell viability incubated for 48 hrs by crystal violet staining based spectrophotometric analysis. In kind it is functional. The following applies: PC-3, 48 h. The gist of the method: (§3)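 PC3 and MDA-MB-231 cells exposed to compounds for 48 h at 10 or 20 μM; viability compared with nontreated cells (significance P ≤ 0.05); IC50 values determined in both lines; at least three independent experiments, mean ± SEM.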

In a further test the test system is MDA-MB-231. Description: Cytotoxicity against human MDA-MB-231 cells assessed as reduction in cell viability incubated for 48 hrs by crystal violet staining based spectrophotometric analysis. In kind it is functional. The following applies: MDA-MB-231, 48 h. The gist of the method: as §3
Test [10] addresses Small ubiquitin-related modifier 1 (Homo sapiens) (UniProt P63165). The experiment in a line: Inhibition of SUMO1 (unknown origin) assessed as reduction in SUMOylated RanGAP1 level at 5 uM incubated for 60 mins by western blot analysis. In outline:
as §1

pIC50: −log10 of the molar value. Activity calls are given as the source filed them. The calls are words filed in the database; no cut-off is given here.

Broadly, the pIC50 is −log10 of the IC50, conventionally taken in molar units.

For `CCCCCCCCCCCCC/C=C/c1ccc(O)c(C(=O)O)c1`, the inhibition result in test [1] was “inactive”.
Same read-out and setting: next, `CCCCCCCCCCCCCCCc1ccc(C(=O)O)c(O)c1`: “inactive”; `CCCCCC/C=C/c1cccc(O)c1C(=O)O`: “inactive”.
For the molecule `CCCCCCCCCCCCCc1cccc(O)c1C(=O)O`, the result in the test with PC-3 [2], in the test on PC-3 [3], in the test with PC-3 [4], in the test with PC-3 [7] and in the test on PC3 (Homo sapiens) was Active. Besides, the inhibition entry in test [1], in test [5], in test [6] and in test [8] was “Active” each time.
As for `CCCCCCCCCCC/C=C/c1ccc(O)c(C(=O)O)c1`, the inhibition entry in test [1] was “inactive”.
Turning to `CCCCCCCCCCCCC/C=C/c1cccc(O)c1C(=O)O`, the inhibition result in test [1] was “Active”.
In the case of `CCCCCCCCCCC/C=C/c1ccc(C(=O)O)c(O)c1`, the inhibition result in [1] is “inactive”.
As for `CCCCCCCCCCCCCCCc1cccc(C(=O)O)c1O`, in [1], the inhibition result was “inactive”.
For `CCCCCCCCCCC/C=C/c1cccc(O)c1C(=O)O`, the outcome with PC-3 [2], in the test with PC-3 [3], in the test with PC-3 [4], in the test on PC-3 [7] and in the test on PC3 (Homo sapiens) was Active. For the same molecule, the inhibition result in [1], in test [5], in [6], in [10] and in test [8] was “Active” throughout. Also, the pIC50 in the test with PC-3 [9] was 4.97; with MDA-MB-231, 5.09.
On to `CCCCCCCCCCCCCc1ccc(C(=O)O)c(O)c1`, for which, in test [1], the inhibition result was “inactive”.
With `CCCCCCCCC/C=C/c1cccc(O)c1C(=O)O`, the result in the test on PC-3 [2], in the test on PC-3 [3], with PC-3 [4], with PC-3 [7] and in the test with PC3 (Homo sapiens) was Active. The inhibition result in [1], in test [5], in test [6], in test [10] and in test [8] was “Active” in each case.
Take `CCCCCCc1cccc(O)c1C(=O)O`: in [1], the inhibition result was “inactive”.
Same read-out and setting: the entry for `CCCCCCCCCCCCCCCc1cccc(O)c1C(=O)O` is “Active”.
On to `CCCCCCCCCCCCCCCc1ccc(O)c(C(=O)O)c1`, for which the inhibition entry in test [1] was “inactive”.
In the case of `CCCCCCCCCCCCCc1ccc(O)c(C(=O)O)c1`, in test [1], the inhibition result is “inactive”.
On to `CCCCCCCCC/C=C/c1cccc(C(=O)O)c1O`, for which, in [1], the inhibition result was “inactive”.
`CCCCCCCCCCCc1ccc(O)c(C(=O)O)c1`: the inhibition result in test [1] is “inactive”.
Same read-out and setting: next, `CCCCCCCCC/C=C/c1ccc(C(=O)O)c(O)c1`: “inactive”; `CCCCCCCCCCCc1cccc(C(=O)O)c1O`: “inactive”.
For `CCCCCCCCCCCc1cccc(O)c1C(=O)O`, the result with PC-3 [2], in the test on PC-3 [3], with PC-3 [4], with PC-3 [7] and in the test with PC3 (Homo sapiens) was Active. Also, the inhibition result in [1], in test [5], in test [6] and in test [8] was “Active” throughout.
On to `CCCCCCCCc1cccc(O)c1C(=O)O`, for which the inhibition entry in [1] was “inactive”.
Turning to `CCCCCCCCCCC/C=C/c1cccc(C(=O)O)c1O`, the inhibition entry in test [1] is “inactive”.
Consider `CCCC/C=C/c1cccc(O)c1C(=O)O`, for which the inhibition result in [1] is “inactive”.
Take `CCCCCCCCCCCCCc1cccc(C(=O)O)c1O`: the outcome in the test on PC-3 [2] and with PC-3 [4] was inactive. Also, the result with PC-3 [3] and in the test on PC-3 [7] was Active. For the same molecule, the inhibition result in test [1], in test [5] and in [6] was “inactive” each time. Also, the results for the negative logarithm of the IC50 (pIC50) in the test on PC-3 [9] and with MDA-MB-231 were 4.83 and 4.89, respectively.
Turning to `CCCCCCCCCCCCC/C=C/c1cccc(C(=O)O)c1O`, the inhibition result in test [1] is “inactive”.
Same read-out and setting: the entry for `CCCCCCCCCCCc1ccc(C(=O)O)c(O)c1` is “inactive”; for `CCCCCCCCC/C=C/c1ccc(O)c(C(=O)O)c1` it is “inactive”.
The same measure, in the same setting: next, `CCCCCCCCCCCCC/C=C/c1ccc(C(=O)O)c(O)c1`: “inactive”.
